The test system of data set [1] is MycCaP cells. The experiment in a line: Caspase-3 and immunogenic cell death assays in MycCaP cells. The class given is cell-based, mouse. The method, boiled down:
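MycCaP cells exposed to 4 μM test compound for 72 hr; supernatants collected. Secreted ATP read by bioluminescent kit and HMGB1 by ELISA, with cell counts taken for quantification. Surface calreticulin: cells stained with rabbit anti-calreticulin (1:1000, 60 min), then Alexa Fluor 488 anti-rabbit (1 μg/ml), read by flow cytometry.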

Data set [2] relates to human prostate cancer patient derived xenografts. The data set is described as follows: Prostate cancer PDX model. The class given is in vivo, mouse. The note with it: 55 mg/kg/day, 3 consecutive days a week for 2 weeks. The procedure, abridged: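 Minced fragments (~10 mm²) of prostate PDX TM00298 were implanted into the flanks of male NSG mice. Once grafts were measurable, test compound was given i.p. at 55 mg/kg/day on 3 consecutive days a week for two weeks. Tumour growth was expressed as percentage, n = 9 or 10 grafts.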

Data set [3] relates to MYC transcriptional activity (E-box-luciferase). The data set is described as follows: E-box luciferase reporter assay in vitro. The class given is cell-based. The procedure, abridged:
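MycCaP cells stably carrying either MYC E-box-luciferase reporter or control mCherry-P2A-luciferase vector plated 10000 cells/well. Serial dilution of test compound added the next day; luminescence read by Steady-Glo after 4 hr treatment.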

The nature of data set [4]: Pharmacokinetics of 361 in C57BL/6 mice. The class given is in vivo. The following applies: male, C57BL/6, mouse, plasma, 50 mg/kg.
For data set [5], the system named is MYC. The experiment in a line: Western blot of MYC protein level, stability and phosphorylation in cells. It is filed as cell-based, human. The procedure, abridged: (§1)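 PC3 cells, or PC3 stably expressing Flag-MYC, Flag-MYCT58A or Flag-MYCS62A (lentiviral, 1.5 μg/ml puromycin selection), were used. For stability, cells were pretreated 3 hr with compound or DMSO, then given cycloheximide and harvested at time points. MYC, pT58, pS62, GSK3β and pGSK3β S9 were detected by western blot over a time course. Band intensities were densitometrically quantified.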
(In western blotting, separated proteins are transferred to a membrane and probed.)

Data set [6] has as its target MYC (Homo sapiens, UniProt P01106, T73A). The description is as above. It is filed as cell-based. The note with it: 6 μM, PC3 cells expressing Flag-MYCT58A. The procedure, abridged: as §1

Values joined by “and” are separate entries in the source; they are usually repeats but may differ in a detail not shown here. Identical values can stand only once.

MYC (Homo sapiens, UniProt P01106, T73A), sequence (P01106 16-454 T73A): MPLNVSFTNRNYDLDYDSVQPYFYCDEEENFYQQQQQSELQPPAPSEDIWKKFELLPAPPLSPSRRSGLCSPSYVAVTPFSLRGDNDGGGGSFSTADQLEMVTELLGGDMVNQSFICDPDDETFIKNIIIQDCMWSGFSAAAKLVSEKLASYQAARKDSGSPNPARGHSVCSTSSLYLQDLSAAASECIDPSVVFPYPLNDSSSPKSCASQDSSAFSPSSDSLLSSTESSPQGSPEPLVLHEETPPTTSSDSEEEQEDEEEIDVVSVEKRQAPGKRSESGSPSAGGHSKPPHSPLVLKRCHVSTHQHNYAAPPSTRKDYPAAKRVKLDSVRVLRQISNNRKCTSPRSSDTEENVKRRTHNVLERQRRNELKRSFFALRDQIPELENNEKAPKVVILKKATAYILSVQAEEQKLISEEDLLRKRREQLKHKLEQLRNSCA

`Cn1nc(C(F)(F)F)cc1-c1ccc(OCc2ccc(Cl)cc2)c(-c2cc(C(F)(F)F)cc(C(F)(F)F)c2)c1O` [Compound 361, 6-((4-chlorobenzyl)oxy)-3-(1-methyl-3-(trifluoromethyl)-1H-pyrazol-5-yl)-3’,5’-bis(trifluoromethyl)-[1,1’-biphenyl]-2-ol]: the “markers of immunogenic cell death” value in data set [1] (4 μM, 72 hr) was “significant upregulation of cell surface calreticulin expression, and release of HMGB1 and ATP”. Further, the “cancer cell death, caspase-3” value in data set [1] (6 μM) was “induces cancer cell death with activated caspase-3 expression”. Moreover, the anti-tumor efficacy entry in data set [2] was “confirmed 361 anti-tumor efficacy”. Further, in data set [3], the “E-box-luciferase versus CMV-luciferase activity in vitro” value is “selectively inhibited E-box-luciferase but not CMV-luciferase activity”. In data set [4] (ip), the peak concentration (Cmax) is 27200 ng/mL and 46 µM; the concentration at 24 hr was 12700 ng/mL and 21 µM; the half-life is 44 h. In data set [4] (po), the maximum concentration (Cmax) is 13900 ng/mL and 23 µM; the concentration at 24 hr was 9 µM and 5280 ng/mL; the half-life is 20 h. The “phosphorylation of β-Catenin at S33/37/T41” value in data set [5] is “did not affect”. Also, the “MYC T58 and S62 phosphorylation” value in data set [5] (6 μM, PC3 cells) is reported as “selectively increased T58 but not S62 phosphorylation”. For the same molecule, the “regulatory GSK3β S9 phosphorylation” value in data set [5] (PC3 cells) was “did not affect”. Also, in data set [5] (multiple cell lines expressing MYC and MYCN), the “MYC, MYCN and MAX protein levels” value was “reduction in MYC and MYCN, but not MAX, protein levels”. Also, the “degradation of MYCT58A mutant” value in data set [6] is given as “not readily degraded”.

What is called Cmax is the maximum level reached in the sampled fluid or tissue. By half-life is commonly meant how long it takes for the measured level to halve.

Values taken from PMC6939458 (Cancer cell, 2019).
